Data reported in ChEMBL document CHEMBL5303300, “EUbOPEN Chemogenomics Library - Multiplex” (2023).
Where “and” joins values, the source holds several entries; their conditions need not be identical. Identical values can stand only once.

Tests used:
[1] = system: HEK-293T; assay: Multiplex assay against HEK293T; format: toxicity, cell-based; conditions: human, number of replicates 2
Method in brief: (§1)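 Compound was added to live cells that had been stained at seeding with Hoechst33342, BioTracker Green Microtubule Cytoskeleton Dye, MitoTracker Red and Annexin V Alexa Fluor 680, and imaging followed on a CQ1 microscope at 37°C and 5% CO2. CellPathfinder machine-learning gating divided cells into Hoechst high-intensity objects or normal cells, normal cells into healthy, pyknosed or fragmented nuclei, and pyknosed cells into mitotic or apoptotic. Tubulin, mitochondrial-mass and membrane-permeability phenotypes are per cents of healthy-nucleus cells.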

[2] = system: U2OS; assay: Multiplex assay against U2OS; format: toxicity, cell-based; conditions: human, number of replicates 2; method in brief: as §1
[3] = 24 h, 1 µM, compound concentration 1 uM
[4] = 24 h, 10 µM, compound concentration 10 uM
[5] = 48 h, 1 µM, compound concentration 1 uM
[6] = 48 h, 10 µM, compound concentration 10 uM
[7] = 12 h, 1 µM, compound concentration 1 uM
[8] = 12 h, 10 µM, compound concentration 10 uM

In the case of `CC(C)c1c(NC(=O)Nc2ccc(Cl)cc2)c(=O)n(-c2ccccc2)n1C`, the “Population Hoechst High Intensity Objects (%)” value [1, 3] is reported as 8%, the “Population Membrane Permeable-Phenotype (%)” value [1, 3] is reported as 4% and 3% and the “Population Mitochondria Different-Phenotype (%)” value [1, 3] is reported as 3% and 5%. For the same compound, the “Population Mitotic Cells (%)” value [1, 3] was 63% and 60%, the “Population Normal (%)” value [1, 3] was 91% and the “Population Pyknosed Nuclei (%)” value [1, 3] was 6% and 5%. The “Population Tubulin-Different-Phenotype (%)” value [1, 3] was 27% and 32%, the “Total Cell Count” value [1, 3] was 1449 and 1121 and the “Population Apoptotic (%)” value [1, 4] was 54% and 40%. The “Population Fragmented Nuclei (%)” value [1, 4] was 6%, the “Population Healthy Nuclei (%)” value [1, 4] was 85% and 83% and the “Population Hoechst High Intensity Objects (%)” value [1, 4] was 8% and 5%. For the same compound, the “Population Membrane Permeable-Phenotype (%)” value [1, 4] was 3%, the “Population Mitochondria Different-Phenotype (%)” value [1, 4] was 5% and 8% and the “Population Mitotic Cells (%)” value [1, 4] was 45% and 59%. For the same compound, the “Population Normal (%)” value [1, 4] was 91% and 94%, the “Population Pyknosed Nuclei (%)” value [1, 4] was 7% and 10% and the “Population Tubulin-Different-Phenotype (%)” value [1, 4] was 37% and 33%. For the same compound, the “Total Cell Count” value [1, 4] was 1033 and 815, the “Population Apoptotic (%)” value [1, 5] was 10% and 15% and the “Population Fragmented Nuclei (%)” value [1, 5] was 14% and 10%. For the same compound, the “Population Healthy Nuclei (%)” value [1, 5] was 83% and 86%, the “Population Hoechst High Intensity Objects (%)” value [1, 5] was 9% and 10% and the “Population Membrane Permeable-Phenotype (%)” value [1, 5] was 5% and 3%. The “Population Mitochondria Different-Phenotype (%)” value [1, 5] was 0%, the “Population Mitotic Cells (%)” value [1, 5] was 89% and 84% and the “Population Normal (%)” value [1, 5] was 90% and 89%. The “Population Pyknosed Nuclei (%)” value [1, 5] was 2% and 3%, the “Population Tubulin-Different-Phenotype (%)” value [1, 5] was 13% and 15% and the “Total Cell Count” value [1, 5] was 3573 and 2488. For the same compound, the “Population Apoptotic (%)” value [1, 6] was 16% and 17%, the “Population Fragmented Nuclei (%)” value [1, 6] was 15% and 13% and the “Population Healthy Nuclei (%)” value [1, 6] was 81% and 83%. For the same compound, the “Population Hoechst High Intensity Objects (%)” value [1, 6] was 8% and 9%, the “Population Membrane Permeable-Phenotype (%)” value [1, 6] was 7% and 4% and the “Population Mitochondria Different-Phenotype (%)” value [1, 6] was 0% and 1%. The “Population Mitotic Cells (%)” value [1, 6] was 83% and 82%, the “Population Normal (%)” value [1, 6] was 91% and 90% and the “Population Pyknosed Nuclei (%)” value [1, 6] was 3% and 2%. For the same compound, the “Population Tubulin-Different-Phenotype (%)” value [1, 6] was 19% and 15%, the “Total Cell Count” value [1, 6] was 2549 and 1775 and the “Population Apoptotic (%)” value [2, 7] was 33% and 32%. The “Population Healthy Nuclei (%)” value [2, 7] was 66% and 85%, the “Population Hoechst High Intensity Objects (%)” value [2, 7] was 0% and the “Population Membrane Permeable-Phenotype (%)” value [2, 7] was 0%. The “Population Mitochondria Different-Phenotype (%)” value [2, 7] was 0%, the “Population Mitotic Cells (%)” value [2, 7] was 66% and 68% and the “Population Normal (%)” value [2, 7] was 100%. The “Population Pyknosed Nuclei (%)” value [2, 7] was 10% and 9%, the “Population Tubulin-Different-Phenotype (%)” value [2, 7] was 65% and 81% and the “Population Apoptotic (%)” value [2, 8] was 100% and 43%. The “Population Hoechst High Intensity Objects (%)” value [2, 8] was 0%, the “Population Membrane Permeable-Phenotype (%)” value [2, 8] was 0% and 2% and the “Population Mitochondria Different-Phenotype (%)” value [2, 8] was 0%. The “Population Normal (%)” value [2, 8] was 100% and 99%, the “Population Pyknosed Nuclei (%)” value [2, 8] was 6% and the “Population Tubulin-Different-Phenotype (%)” value [2, 8] was 85% and 66%. For the same compound, the “Population Apoptotic (%)” value [2, 3] was 50% and 26%, the “Population Healthy Nuclei (%)” value [2, 3] was 68% and 89% and the “Population Hoechst High Intensity Objects (%)” value [2, 3] was 0%. The “Population Membrane Permeable-Phenotype (%)” value [2, 3] was 0% and 1%, the “Population Mitochondria Different-Phenotype (%)” value [2, 3] was 0% and the “Population Mitotic Cells (%)” value [2, 3] was 50% and 73%. For the same compound, the “Population Normal (%)” value [2, 3] was 100% and 99%, the “Population Pyknosed Nuclei (%)” value [2, 3] was 15% and 7% and the “Population Tubulin-Different-Phenotype (%)” value [2, 3] was 61% and 84%. For the same compound, the “Population Apoptotic (%)” value [2, 4] was 100% and 36%, the “Population Healthy Nuclei (%)” value [2, 4] was 32% and 87% and the “Population Hoechst High Intensity Objects (%)” value [2, 4] was 0%. For the same compound, the “Population Membrane Permeable-Phenotype (%)” value [2, 4] was 0% and 2%, the “Population Mitochondria Different-Phenotype (%)” value [2, 4] was 0% and the “Population Normal (%)” value [2, 4] was 100%. For the same compound, the “Population Pyknosed Nuclei (%)” value [2, 4] was 2% and 8%, the “Population Tubulin-Different-Phenotype (%)” value [2, 4] was 64% and 78% and the “Population Apoptotic (%)” value [2, 5] was 50% and 49%. For the same compound, the “Population Fragmented Nuclei (%)” value [2, 5] was 12% and 3%, the “Population Healthy Nuclei (%)” value [2, 5] was 72% and 88% and the “Population Hoechst High Intensity Objects (%)” value [2, 5] was 0%. The “Population Membrane Permeable-Phenotype (%)” value [2, 5] was 0% and 1%, the “Population Mitochondria Different-Phenotype (%)” value [2, 5] was 0% and the “Population Mitotic Cells (%)” value [2, 5] was 50%. The “Population Normal (%)” value [2, 5] was 100% and 99%, the “Population Pyknosed Nuclei (%)” value [2, 5] was 15% and 7% and the “Population Tubulin-Different-Phenotype (%)” value [2, 5] was 62% and 85%. For the same compound, the “Population Apoptotic (%)” value [2, 6] was 100% and 55%, the “Population Healthy Nuclei (%)” value [2, 6] was 31% and 91% and the “Population Hoechst High Intensity Objects (%)” value [2, 6] was 0%. For the same compound, the “Population Membrane Permeable-Phenotype (%)” value [2, 6] was 0% and 1%, the “Population Mitochondria Different-Phenotype (%)” value [2, 6] was 0% and the “Population Normal (%)” value [2, 6] was 100%. The “Population Pyknosed Nuclei (%)” value [2, 6] was 1% and 5% and the “Population Tubulin-Different-Phenotype (%)” value [2, 6] was 77% and 80%.
